Series [1] relates to human endometrial cancer (HEC1A) cells. In words: MTT cytotoxicity assay, HEC1A. The format is cell-based. The settings on record: for IC50: Homo sapiens, HEC-1-A, 48 h, read-out: HEC1A IC50, MTT cell viability, 48 h, n = 3 biological repeats; for Selectivity ratio: IC50 MAD11 divided by IC50 HEC1A. The essentials:
(§1)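 HEC1A (5000/well) and MAD11 (2500/well) cells were seeded and held overnight at 37 °C. Test compound was reconstituted in DMSO and serially diluted in medium to final 160, 80, 40, 20, 10, 5, 2.5 and 1.25 μM, in triplicate, with matched DMSO in all wells. After 48 h, MTT was added for 3 h, formazan solubilised (4 mM HCl, 0.1% NP-40, isopropanol) and absorbance read at 590/620 nm. IC50 was taken against vehicle controls; selectivity = MAD11 IC50 / HEC1A IC50.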
For orientation: Formazan colour is commonly taken as a measure of viable cells.

In series [2] the test system is HEC1A endometrial cancer cells. In words: Thiol rescue experiment. The settings on record: for rescue of cytotoxicity by NAC and GSH pre-treatment: NAC or GSH 2 mM for 40 min; for IC50: Homo sapiens, HEC-1-A; for ΔIC50 (+GSH): IC50 with GSH minus IC50 of compound alone; for ΔIC50 (+NAC): IC50 with NAC minus IC50 of compound alone. The format is cell-based, human. The procedure, abridged:
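HEC1A cells were seeded on day 1 (5000/well). On day 2 they were pre-treated 40 min with NAC or GSH, 2 mM in medium neutralised to pH 7.4. Test compound was then added (final 160–1.25 μM serial dilutions, triplicate, equal DMSO), with 48 h incubation. The MTT readout (3 h, absorbance 590/620 nm) followed. IC50 was compared with cells given no thiol.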

The subject of series [3] is noncancerous human endometrial stromal (MAD11) cells. The series is described as follows: MTT cytotoxicity assay, MAD11. The format is cell-based. The settings on record: MAD11, 48 h, read-out: MAD11 IC50. The essentials:
as §1

For series [4] the following is noted: 10 mg kg−1 via oral gavage in C57BL/6 mice; cited from earlier work.
In series [5] the test system is CALU-1 (lung squamous cell carcinoma). In words: MTT cytotoxicity assay, CALU-1. The settings on record: Homo sapiens, Calu-1, read-out: Mean IC50 CALU-1. The class given is cell-based. The essentials:
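Uses the HEC1A MTT protocol: test compound in DMSO, diluted to final 160 down to 1.25 μM in two-fold steps, in triplicate, with equal DMSO in controls. […] CALU-1 was cultured in MEM in place of DMEM. […]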

In the next series the test system is HEC1A cancer cells. In words: Oxygen consumption rate assay. The settings on record: over 120 minutes, compared to vehicle (DMSO) control, 21 at 20 μM. The class given is cell-based, human. The procedure, abridged: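 Seahorse XF96 OCR assay. HEC1A cells (15 000/well) adhered 24 h in DMEM, 10% FBS, penicillin/streptomycin at 37 °C, 5% CO₂. Medium was then swapped for unbuffered phenol-red-free DMEM (25 mM glucose, 4 mM glutamine, 1 mM pyruvate, pH 7.4), with 40 min degassing at 37 °C without CO₂. Three baseline reads preceded compound injection; 11 cycles (3 min wait, 3 min mix, 2 min measure) followed. OCR was normalised to the third baseline reading; DMSO served as vehicle control.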

Series [6] is described as follows: Pharmacokinetic profiling in vivo. Set-up: species or system C57BL/6 mice.

The IC50 is the concentration that inhibits the measured activity by half. For orientation: half-life means the time in which the quantity being followed falls by half.

Structures are written as SMILES. Several values for one entry are separate records, joined by “and”; a condition that tells them apart may be missing. Equal entries are not always repeated. Entries after “also recorded” stand apart in the source; their conditions may differ. Where two headings read alike, the source gives them in different places. Bounds are passed on as bounds.

As to `O=C1C(Cl)=C(NCCN2CCOCC2)C(=O)c2ccccc21` [BH10, 2-chloro-3-[(2-morpholin-4-ylethyl)amino]naphthalene-1,4-dione, reference compound], the IC50 in series [1] was 10.2 µM; in series [2] (read-out: +GSH IC50 ± SEM) it was above 80 µM; in series [2] (read-out: +NAC IC50), 58 µM; in series [3] it was 25.6 µM; in series [5], 16.7 µM. In addition, the Selectivity ratio in series [1] was found to be 2.51. Moreover, the “rescue of cytotoxicity by NAC and GSH pre-treatment” value (“rescue of cytotoxicity” for short) in series [2] (HEC1A) is “rescued”. Besides, in series [2], the “ΔIC50 (+GSH)” value is recorded as “>+69.78 μM”. Besides, the “ΔIC50 (+NAC)” value in series [2] is “+47.78 μM”. Moreover, the half-life in series [4] is recorded as 21.6 min. In addition, the “maximum OCR increase” value in the series on HEC1A cancer cells is “up to 200%”.

With `Cc1nc2c(n1CCCN1CCCCC1)C(=O)c1ccccc1C2=O` [Compound 44, 2-Methyl-1-(3-(piperidin-1-yl)propyl)-1H-naphtho[2,3-d]imidazole-4,9-dione], the IC50 in series [1] turned out to be 6.4 µM; in series [2] (read-out: +GSH IC50 ± SEM) it was 7.4 µM; in series [2] (read-out: +NAC IC50), 6.8 µM; in series [2] (read-out: Alone IC50), 6.4 µM; in series [3] it was 23 µM; in series [5] it was 15.4 µM. Besides, the Selectivity ratio in series [1] is 3.6 and 3.59. Besides, in series [6] (C57BL/6, mouse, plasma, po, 20 mg/kg), the half-life is 26.8 min. For the same molecule, the “half-life longer than BH10” value in series [6] (oral administration, versus BH10 t1/2 = 21.6 min) amounted to 5.2 min. In addition, in series [2] (HEC1A), the “rescue of cytotoxicity” value is “did not rescue; also recorded: unaffected”. Moreover, the “ΔIC50 (+GSH)” value in series [2] was “+1.00 μM”. Moreover, in series [2], the “ΔIC50 (+NAC)” value was “+0.40 μM”. Also, the “maximum OCR increase” value with HEC1A cancer cells came to 130%.

Consider `O=C1C(Cl)=C(NCCCN2CCCCC2)C(=O)c2ccccc21` [Compound 21, 2-Chloro-3-((3-(piperidin-1-yl)propyl)amino)-[1,4]-naphthoquinone], for which the IC50 amounted to 1.83 µM in series [1]; 16 µM in series [2] (read-out: +GSH IC50 ± SEM); 13 µM in series [2] (read-out: +NAC IC50); 1.83 µM in series [2] (read-out: Alone IC50); 4.79 µM in series [3]; 4.7 µM in series [5]. For the same molecule, the Selectivity ratio in series [1] turned out to be 2.62. The “decrease of potency with GSH pre-treatment (times)” value in series [2] (HEC1A, GSH 2 mM) turned out to be 8.7 times. The “decrease of potency with NAC pre-treatment (times)” value in series [2] (HEC1A, NAC 2 mM) came out at 7.1 times. Also, in series [2] (HEC1A), the “rescue of cytotoxicity” value is reported as “partially rescued”. For the same molecule, the “ΔIC50 (+GSH)” value in series [2] was “+14.17 μM”. Further, the “ΔIC50 (+NAC)” value in series [2] is listed as “+11.17 μM”. In addition, the “maximum OCR increase” value in the series on HEC1A cancer cells is recorded as “approximately 280%”.

`CCCCNC1=C(Cl)C(=O)c2ccccc2C1=O` [Compound 23, 2-(Butylamino)-3-chloro-[1,4]-naphthoquinone]: in series [1], the IC50 stood at 32 µM and the Selectivity ratio is above 1.25. Moreover, in series [3], the IC50 was above 40 µM.

In the case of `CCOC(=O)c1ccc(-n2cc(CNC3=C(Cl)C(=O)c4ccccc4C3=O)nn2)cc1` [Compound 33, Ethyl 4-(4-(((3-chloro-1,4-dioxo-1,4-dihydronaphthalen-2-yl)amino)methyl)-1H-1,2,3-triazol-1-yl)benzoate], in series [1], the IC50 came out at 11.1 µM and the Selectivity ratio is recorded as 1.92. Further, the IC50 in series [3] turned out to be 21.3 µM.

Regarding `COC(=O)[C@H](Cc1ccccc1)NC1=C(Cl)C(=O)c2ccccc2C1=O` [Compound 27, Methyl (3-chloro-1,4-dioxo-1,4-dihydronaphthalen-2-yl)-L-phenylalaninate], the IC50 in series [1] and in series [3] was above 40 µM each time.

Regarding `CCOC(=O)CNC1=C(Cl)C(=O)c2ccccc2C1=O` [Compound 25, Ethyl (3-chloro-1,4-dioxo-1,4-dihydronaphthalen-2-yl)glycinate], in series [1], the IC50 is 20 µM and the Selectivity ratio was found to be 1.00. For the same molecule, the half-inhibitory concentration (IC50) in series [3] stood at 20.1 µM.

The values above are taken from PMC11986672 (RSC Medicinal Chemistry, 2025).
